Values belong to the compound of their own block, whether it stands above or below them. Calls of active or inactive are those of the source. The rule behind the calls is not given here.
What was measured:
[1] = Intrinsic clearance in rat hepatocytes assessed per million cells at 1 uM after 120 mins by LC-MS/MS method; assay type: ADME, cell-based, Hepatocyte; details: 2 h
Liver = experiment: Intrinsic clearance in human liver microsomes at 1 uM after 30 mins by LC-MS/MS method; assay type: ADME, microsome; details: 0.5 h
[2] = Unbound brain-to-plasma concentration ratio in CD rat at 1 mg/kg, po as cassette dose after 2 hrs by LC-MS/MS method; assay type: ADME, organism-based; details: brain and plasma, read-out: K(p,uu,brain)
Beta-secretase 1 [3] = target: T1, Beta-secretase 1 (Homo sapiens, UniProt P56817); experiment: Inhibition of BACE1 in human SH-SY5Y cells assessed as decrease in sAPP-beta release after 16 to 17 hrs; assay type: cell-based
Beta-secretase 1 [4] = target: T1, Beta-secretase 1; experiment: Inhibition of human BACE1 (1 to 460 residues) fused with Fc domain of IgG1 expressed in HEK293 cells preincubated for 10 mins followed by substrate addition measured after 17 mins by TR-FRET assay; assay type: cell-based
Summary of the method: (§1)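 Biochemical protease assays on the human BACE1 or BACE2 enzyme. Both assays use the same fluorescently labelled peptide substrate, designed to span the BACE cleavage site of APP.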

[5] = Unbound brain-to-plasma concentration ratio in CD rat at 5 mg/kg, po as cassette dose after 2 hrs by LC-MS/MS method; assay type: ADME, organism-based; details: brain and plasma, read-out: K(p,uu,brain)
hERG (KCNH2) = hERG (KCNH2) (Homo sapiens, UniProt Q12809); experiment: Inhibition of human ERG at 11.1 uM relative to control
[6] = Apparent permeability across MDCK cells expressing MDR1 after 2 hrs by LC-MS/MS method; assay type: ADME, cell-based, Canis lupus familiaris; details: dog
Beta-secretase 2 [7] = target: T2, Beta-secretase 2 (Homo sapiens, UniProt Q9Y5Z0); experiment: Inhibition of human BACE2 (1 to 473 residues) using CEVNLDAEFK as substrate preincubated for 10 mins followed by substrate addition measured after 6.5 hrs by TR-FRET assay; summary of the method: as §1
T2 sequence (Q9Y5Z0 whole entry): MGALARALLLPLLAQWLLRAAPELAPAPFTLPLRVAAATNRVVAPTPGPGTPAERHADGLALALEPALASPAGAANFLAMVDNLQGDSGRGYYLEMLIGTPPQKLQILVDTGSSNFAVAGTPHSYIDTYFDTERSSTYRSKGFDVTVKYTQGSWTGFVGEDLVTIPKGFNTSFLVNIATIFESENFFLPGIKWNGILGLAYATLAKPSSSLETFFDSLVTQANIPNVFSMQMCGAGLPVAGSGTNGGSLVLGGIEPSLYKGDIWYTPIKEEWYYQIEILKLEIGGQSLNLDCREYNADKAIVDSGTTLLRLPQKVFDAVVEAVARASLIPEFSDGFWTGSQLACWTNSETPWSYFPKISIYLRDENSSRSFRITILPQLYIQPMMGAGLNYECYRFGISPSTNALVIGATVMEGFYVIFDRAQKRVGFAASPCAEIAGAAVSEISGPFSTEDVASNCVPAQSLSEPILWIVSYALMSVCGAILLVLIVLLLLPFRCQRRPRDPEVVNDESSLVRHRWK

Beta-secretase 2 [8] = target: T2, Beta-secretase 2; experiment: Inhibition of BACE2 in human MNT1 cells assessed as increase in M-beta accumulation at 10 nM after 24 hrs by Western blot method; assay type: cell-based; details: 0.01 µM
Summary of the method: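 Human melanocyte MNT1 cells incubated with a range of inhibitor concentrations or vehicle (0.1% DMSO), then processed to detect parent PMEL (P1) and the proteolytically cleaved Mβ fragment. Mβ accumulation serves as the read-out of BACE2 inhibition.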

Sus scrofa = organism: Sus scrofa; experiment: Inhibition of pig pepsin up to 100 uM using MOCAc-Ala-Pro-Ala-Lys-Phe-Phe-Arg-Leu-Lys(Dnp)-NH2 as substrate after 60 mins by spectrophotometric method; details: tested as the 2H-labelled form
Mus musculus [9] = experiment: Reduction of amyloid beta-42 levels in C57BL/6 mouse brain at 50 mg/kg, po after 1.5 to 16 hrs by immunoassay relative to vehicle-treated control; assay type: functional, organism-based; details: tested as the 2H-labelled form
Summary of the method: (§2)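 PK/PD study in C57BL/6 mice given 50 mg/kg orally. Brain Aβ40 and Aβ42 and plasma Aβ40 levels were followed over time alongside free brain and plasma exposure, and compared with vehicle-treated controls.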

[10] = target: Cathepsin D (Homo sapiens) (UniProt P07339); experiment: Inhibition of human cathepsin D up to 100 uM using MOCAc-Gly-Lys-Pro-Ile-Leu-Phe-Phe-Arg-Leu-Lys(Dnp)-D-Arg-NH2 as substrate after 10 mins by spectrophotometric method; details: tested as the 2H-labelled form
Mus musculus [11] = experiment: Reduction of amyloid beta-40 levels in C57BL/6 mouse plasma at 50 mg/kg, po after 1.5 to 16 hrs by immunoassay; assay type: functional, organism-based; details: tested as the 2H-labelled form; summary of the method: as §2
Mus musculus [12] = experiment: Reduction of amyloid beta-40 levels in C57BL/6 mouse brain at 50 mg/kg, po after 1.5 to 16 hrs by immunoassay relative to vehicle-treated control; assay type: functional, organism-based; details: tested as the 2H-labelled form; summary of the method: as §2
Renin (Homo sapiens) = target: T3, Renin (Homo sapiens) (UniProt P00797); experiment: Inhibition of full length recombinant human renin up to 100 uM using DABCYL-gamma-Abu-Ile-His-Pro-Phe-His-Leu-Val-Ile-His-Thr-EDANS as substrate after 60 mins by spectrophotometric method; details: tested as the 2H-labelled form
T3 sequence (whole entry): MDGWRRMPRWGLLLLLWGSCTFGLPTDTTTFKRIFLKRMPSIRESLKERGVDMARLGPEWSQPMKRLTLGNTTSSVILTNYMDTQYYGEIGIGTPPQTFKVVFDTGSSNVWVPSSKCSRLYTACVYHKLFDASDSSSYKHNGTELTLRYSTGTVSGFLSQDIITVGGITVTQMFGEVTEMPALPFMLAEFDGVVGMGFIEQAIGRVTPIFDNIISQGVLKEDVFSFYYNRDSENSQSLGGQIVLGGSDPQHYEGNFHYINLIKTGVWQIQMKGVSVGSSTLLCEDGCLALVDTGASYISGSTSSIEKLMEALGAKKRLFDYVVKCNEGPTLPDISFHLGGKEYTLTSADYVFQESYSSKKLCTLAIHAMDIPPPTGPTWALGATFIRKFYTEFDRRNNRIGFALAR

[13] = target: Cathepsin S (Homo sapiens) (UniProt P25774); experiment: Inhibition of full length recombinant human cathepsin S up to 100 uM using Z-Leu-Arg-AMC as substrate after 30 mins by spectrophotometric method; details: tested as the 2H-labelled form
[14] = target: Voltage-gated inwardly rectifying potassium channel KCNH2 (Homo sapiens, UniProt Q12809); experiment: Inhibition of human ERG
Beta-secretase 2 [15] = target: T2, Beta-secretase 2; experiment: Inhibition of BACE2 in human MNT1 cells assessed as increase in M-beta accumulation at 10 uM after 24 hrs by Western blot method; assay type: cell-based
Summary of the method: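 Human melanocyte MNT1 cells incubated with a range of inhibitor concentrations or vehicle (0.1% DMSO). Cells then processed to detect parent PMEL (P1) and the proteolytically cleaved Mβ fragment. Mβ fragment accumulation serves as the read-out of BACE2 inhibition.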

Mus musculus [16] = experiment: Reduction of amyloid beta-42 levels in C57BL/6 mouse brain at 50 mg/kg, po after 3 hrs by immunoassay relative to vehicle-treated control; assay type: functional; parameters: scale not given: the % may be the effect or the level left; summary of the method: as §2
Brain = experiment: Fraction unbound in C57BL/6 mouse brain at 50 mg/kg, po after 3 hrs by LC-MS/MS analysis; assay type: ADME, organism-based; details: in vivo

T1 sequence (P56817 whole entry, the tested form may be a part): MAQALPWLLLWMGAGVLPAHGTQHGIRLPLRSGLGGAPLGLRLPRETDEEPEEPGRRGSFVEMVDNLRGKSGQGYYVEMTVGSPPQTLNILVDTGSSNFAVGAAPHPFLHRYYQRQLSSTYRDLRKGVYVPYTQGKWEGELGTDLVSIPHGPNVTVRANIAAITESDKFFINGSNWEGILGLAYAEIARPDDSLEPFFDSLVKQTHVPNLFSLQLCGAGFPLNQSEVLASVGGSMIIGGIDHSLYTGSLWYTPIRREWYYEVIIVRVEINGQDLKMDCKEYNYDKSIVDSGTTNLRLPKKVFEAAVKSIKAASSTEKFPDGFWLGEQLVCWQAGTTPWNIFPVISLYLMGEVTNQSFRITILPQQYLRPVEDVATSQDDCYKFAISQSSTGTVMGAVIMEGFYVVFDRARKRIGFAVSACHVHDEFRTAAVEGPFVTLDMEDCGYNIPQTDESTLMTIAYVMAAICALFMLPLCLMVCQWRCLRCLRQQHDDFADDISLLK
Chain of hERG (KCNH2) (Q12809 whole entry): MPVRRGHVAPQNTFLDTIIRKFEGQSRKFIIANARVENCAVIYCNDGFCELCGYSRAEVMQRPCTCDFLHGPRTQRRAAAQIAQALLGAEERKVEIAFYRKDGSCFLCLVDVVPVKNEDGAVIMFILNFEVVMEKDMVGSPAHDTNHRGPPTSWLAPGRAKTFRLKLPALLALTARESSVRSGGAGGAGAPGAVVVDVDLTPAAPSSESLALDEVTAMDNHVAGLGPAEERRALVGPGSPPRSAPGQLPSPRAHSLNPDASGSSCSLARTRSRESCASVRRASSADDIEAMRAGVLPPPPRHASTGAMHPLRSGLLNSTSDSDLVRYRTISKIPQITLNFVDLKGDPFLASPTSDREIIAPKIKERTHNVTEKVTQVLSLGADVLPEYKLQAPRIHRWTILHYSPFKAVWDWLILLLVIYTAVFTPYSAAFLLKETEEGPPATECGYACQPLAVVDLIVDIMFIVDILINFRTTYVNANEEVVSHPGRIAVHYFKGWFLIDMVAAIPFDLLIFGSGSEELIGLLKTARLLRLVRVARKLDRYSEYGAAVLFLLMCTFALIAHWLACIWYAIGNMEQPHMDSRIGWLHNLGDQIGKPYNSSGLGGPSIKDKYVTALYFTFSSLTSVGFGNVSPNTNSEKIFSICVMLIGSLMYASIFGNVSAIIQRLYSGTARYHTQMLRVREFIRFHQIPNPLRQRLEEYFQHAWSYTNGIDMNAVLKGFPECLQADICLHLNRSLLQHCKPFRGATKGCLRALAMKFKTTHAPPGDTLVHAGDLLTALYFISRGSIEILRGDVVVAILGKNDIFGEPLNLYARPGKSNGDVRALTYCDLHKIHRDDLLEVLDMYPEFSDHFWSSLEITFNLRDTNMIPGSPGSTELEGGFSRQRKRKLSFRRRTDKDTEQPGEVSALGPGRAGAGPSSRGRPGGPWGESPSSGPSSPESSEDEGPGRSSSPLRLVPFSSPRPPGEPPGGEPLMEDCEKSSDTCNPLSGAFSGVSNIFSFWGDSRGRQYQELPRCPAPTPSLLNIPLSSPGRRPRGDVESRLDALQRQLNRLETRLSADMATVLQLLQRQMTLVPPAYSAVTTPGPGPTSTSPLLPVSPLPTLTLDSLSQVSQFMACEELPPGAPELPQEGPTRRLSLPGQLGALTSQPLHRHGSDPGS
Chain of Voltage-gated inwardly rectifying potassium channel KCNH2 (Q12809 whole entry): as above
Chain of Cathepsin S (Homo sapiens) (P25774 115-331 limits assumed): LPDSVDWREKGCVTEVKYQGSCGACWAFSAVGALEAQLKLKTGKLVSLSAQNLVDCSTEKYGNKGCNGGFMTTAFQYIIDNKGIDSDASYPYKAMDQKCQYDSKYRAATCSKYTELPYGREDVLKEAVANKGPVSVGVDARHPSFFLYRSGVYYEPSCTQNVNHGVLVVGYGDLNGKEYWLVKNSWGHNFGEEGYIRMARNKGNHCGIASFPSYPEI
Chain of Cathepsin D (Homo sapiens) (P07339 65-162 limits assumed): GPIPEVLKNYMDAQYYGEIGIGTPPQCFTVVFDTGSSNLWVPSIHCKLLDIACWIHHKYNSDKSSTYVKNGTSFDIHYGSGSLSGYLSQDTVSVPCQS
Chain of Cathepsin D (Homo sapiens) (P07339 169-412 limits assumed): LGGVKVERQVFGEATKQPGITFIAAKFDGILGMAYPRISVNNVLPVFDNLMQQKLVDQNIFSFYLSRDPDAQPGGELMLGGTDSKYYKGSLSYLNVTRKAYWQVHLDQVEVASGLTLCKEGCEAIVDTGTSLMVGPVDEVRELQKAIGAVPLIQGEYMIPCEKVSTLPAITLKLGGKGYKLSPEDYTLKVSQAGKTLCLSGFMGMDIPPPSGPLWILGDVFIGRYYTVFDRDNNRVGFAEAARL

CLH [1]: 23.9 µL/min/10^6 cells | CLH (Liver): 13.9 µL/min/mg | Kp uu at 2 h [2]: 0.07
SMILES: COc1cc(C#N)cc(-c2ccc3c(c2)[C@@]2(COC(N)=N2)[C@]2(CC[C@H](OC)CC2)C3)c1

Kp uu at 2 h [5]: 0.68 | CLH [1]: 8.7 µL/min/10^6 cells | CLH (Liver): 11.5 µL/min/mg
SMILES: [2H]C1([2H])OC(N)=N[C@]12c1cc(-c3cc(Cl)cc(C#N)c3)ccc1C[C@]21CC[C@@H](OC)CC1

IC50 (Beta-secretase 1 [3]): 0.007 µM | Ki (Beta-secretase 1 [4]): 0.43 µM
SMILES: [2H]C1([2H])OC(N)=N[C@]12c1cc(-c3cccnc3)ccc1C[C@]21CC[C@@H](OC)CC1

CLH [1]: 11.6 µL/min/10^6 cells | permeability [6]: Impermeable | CLH (Liver): 11.1 µL/min/mg | Kp uu at 2 h [2]: 0.21
SMILES: CO[C@H]1CC[C@]2(CC1)Cc1ccc(-c3cc(Cl)cc(C#N)c3)cc1[C@@]21COC(N)=N1

Kp uu at 2 h [5]: 0.27 | CLH [1]: 25.1 µL/min/10^6 cells | CLH (Liver): 15.7 µL/min/mg
SMILES: [2H]C1([2H])OC(N)=N[C@]12c1cc(-c3cc(C#N)cc(OC)c3)ccc1C[C@]21CC[C@@H](OC)CC1

Second part, the compound before the results:

SMILES: [2H]C1([2H])OC(N)=N[C@]12c1cc(-c3cncnc3)ccc1C[C@]21CC[C@@H](OC)CC1
IC50 (Beta-secretase 1 [3]): 0.007 µM | Ki (Beta-secretase 1 [4]): 0.134 µM

SMILES: [2H]C1([2H])OC(N)=N[C@]12c1cc(-c3cncnc3)ccc1C[C@@]21CC[C@H](OC)[C@@H](CC)C1
CLH [1]: 158 µL/min/10^6 cells | inhibition at 11.1 µM (hERG (KCNH2)): 29% | CLH (Liver): 153 µL/min/mg

SMILES: NC1=N[C@@](c2cccc(-c3cncnc3)c2)(c2ccnc(C(F)F)c2)c2cccc(F)c21 [AZD-3839]
IC50 (Beta-secretase 2 [7]): 0.0009 µM | inhibition (INH) (Beta-secretase 2 [8]): Active

SMILES: [2H]C1([2H])OC(N)=N[C@]12c1cc(-c3cncnc3)ccc1C[C@]21CC[C@@H](OC)[C@H](CC)C1
CLH [1]: 138 µL/min/10^6 cells | inhibition at 11.1 µM (hERG (KCNH2)): 15% | CLH (Liver): 149 µL/min/mg

SMILES: CO[C@H]1CC[C@@]2(Cc3ccc(-c4cncnc4)cc3[C@@]23COC(N)=N3)C[C@@H]1C
inhibition (Sus scrofa): inactive | Activity (Mus musculus [9]): inactive | inhibition [10]: inactive | Activity (Mus musculus [11]): Active | Activity (Mus musculus [12]): inactive | inhibition (Renin (Homo sapiens)): inactive | inhibition [13]: inactive

SMILES: [2H]C1([2H])OC(N)=N[C@]12c1cc(-c3cncnc3)ccc1C[C@]21CC[C@@H](OC)[C@H](C)C1
IC50 [14]: > 33 µM | CLH [1]: 82 µL/min/10^6 cells | CLH (Liver): 52.4 µL/min/mg

SMILES: [2H]C1([2H])OC(N)=N[C@]12c1cc(-c3cncnc3)ccc1C[C@@]21CC[C@H](OC)[C@@H](C)C1
IC50 [14]: > 33 µM | inhibition (INH) (Beta-secretase 2 [15]): Active | Activity (Mus musculus [16]): 30% | CLH [1]: 66 µL/min/10^6 cells | Drug uptake(free) (Brain): 50 nM | CLH (Liver): 47 µL/min/mg

SMILES: [2H]C1([2H])OC(N)=N[C@]12c1cc(-c3cncnc3)ccc1C[C@@]21C[C@@H](C)[C@H](OC)[C@@H](C)C1 (racemic)
CLH [1]: 137 µL/min/10^6 cells | CLH (Liver): 187 µL/min/mg

Reference: ChEMBL document CHEMBL4043307, “Toward β-Secretase-1 Inhibitors with Improved Isoform Selectivity” (J Med Chem, 2018)
